# Data reported in PubChem BioAssay.
# Activity calls are given as the source filed them.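 Rule for the calls, unless noted: active = GFP response above 150% of the DMSO level; inconclusive = fewer than 70 events counted for a yeast strain; inactive = the rest.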
# Columns and labels:
# [1] = RPL19A-GFP modulators, yeast TOR pathway, confirmation, cell-based, S. cerevisiae, flow cytometry, cherry picks, mother/daughter gates (AID 2270;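 active = GFP response below 50% of the DMSO control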); conditions: S. cerevisiae RPL19A-GFP strain, 3 h, at 10 µM, stronger effect = lower value, 100 = same GFP as DMSO wells
# [2] = LAP4-GFP expression modulators in yeast, confirmation, cell-based, cherry picks, flow cytometry, mother/daughter gates (AID 2271;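 active = GFP response above 150% of the DMSO control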;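 note: ratio of sample to DMSO plate mean so 100% equals DMSO level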); conditions: S. cerevisiae LAP4-GFP strain, 3 h, at 10 µM, stronger effect = higher value, 100 means same as DMSO control
# Method in brief: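 System: Alexa 633-stained baker's yeast GFP-fusion strain; quantity: 0.2 OD600 cells; timing: compound exposure 3 h at 30 °C, end-over-end rotation; detection: HT flow cytometry, GFP fluorescence channel; measure: per-gate (all, mother, daughter) GFP response vs DMSO; control set: DMSO-only negative wells, rapamycin 400 ng/mL positive wells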
# [3] = modulators of MEP2-GFP levels in yeast, confirmation, S. cerevisiae, flow cytometry GFP, cherry picks (AID 2272;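 active = GFP response above 150% of the DMSO control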;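 note: ratio of well signal to plate DMSO mean so 100% equals DMSO level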); conditions: S. cerevisiae MEP2-GFP strain, 3 h, at 10 µM, stronger effect = higher value
# [4] = AGP1-GFP expression modulators, hit retest, confirmation, cell-based, flow cytometry, S. cerevisiae, cherry picks (AID 2273);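 note: median GFP channel fluorescence over the whole cell population gate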; conditions: S. cerevisiae AGP1-GFP strain, 3 h, at 10 µM
# [5] = modulators of CIT2-GFP expression in yeast, confirmation, S. cerevisiae, GFP fusion, cherry picks, mother/daughter gates (AID 2274); conditions: S. cerevisiae CIT2-GFP strain, flow cytometry, 3 h, at 10 µM, stronger effect = higher value
# [6] = measured here: daughter cell gate
# [7] = measured here: mother cell gate
# [8] = measured here: daughter cell gate response
# [9] = measured here: mother cell gate response
SMILES,GFP response vs DMSO [1],"GFP response vs DMSO [1, 6]","GFP response vs DMSO [1, 7]",GFP response relative to DMSO [2],"GFP response relative to DMSO [2, 8]","GFP response relative to DMSO [2, 9]",GFP response vs DMSO [3],"GFP response, % of DMSO [4]","GFP response, % of DMSO [5]","GFP response, % of DMSO [5, 6]","GFP response, % of DMSO [5, 7]"
CCOC(=O)c1c(C)[nH]c(C)c1C(=O)COC(=O)c1cc2ccccc2cc1O,96.2% (inactive),97.3%,94.8%,106% (inactive),104%,109%,103% (inactive),103% (inactive),98.4% (inactive),96.8%,96.7%
Cc1ccc(C(=O)Oc2oc(-c3ccccc3)nc2C=Nc2ccc(N(C)C)cc2)cc1,98.2% (inactive),99.4%,98.8%,94.9% (inactive),98.2%,93%,105% (inactive),101% (inactive),113% (inactive),114%,114%
Cc1nn(C)c(C(=O)Sc2cccc(Cl)c2)c1[N+](=O)[O-],99.6% (inactive),97.6%,99.4%,126% (inactive),114%,130%,121% (inactive),102% (inactive),104% (inactive),103%,101%
CC1(C)CC(=O)C2=C(C1)OC1=C(C(=O)CC(C)(C)C1)C2c1ccc(O)cc1O,104% (inactive),105%,99.8%,143% (inactive),139%,143%,97.8% (inactive),96.3% (inactive),95.2% (inactive),103%,89.1%
Cc1ccc(S(=O)(=O)c2ccc([N+](=O)[O-])cn2)cc1,93.2% (inactive),99.5%,84.5%,185% (active),156%,177%,139% (inactive),115% (inactive),103% (inactive),114%,93.4%
O=C(Oc1c(Cl)cc(Cl)c2cccnc12)c1cccc([N+](=O)[O-])c1,106% (inactive),92.9%,108%,244% (active),183%,236%,133% (inactive),101% (inactive),134% (inactive),121%,131%
O=C(OCn1ncc(Br)c(Br)c1=O)c1c(F)cccc1F,93.3% (inactive),94%,90.6%,168% (active),153%,175%,98.8% (inactive),116% (inactive),97.2% (inactive),105%,88.8%
O=C(Nc1cccnc1)c1ccc(-c2ccc(Cl)cc2)o1,97.2% (inactive),93.9%,97.7%,101% (inactive),100%,103%,97.8% (inactive),94.1% (inactive),100% (inactive),98.1%,99.8%
O=[N+]([O-])/C=C/c1c(OCc2ccccc2)ccc2ccccc12,102% (inactive),104%,101%,112% (inactive),106%,118%,98.8% (inactive),102% (inactive),99.7% (inactive),103%,94.7%
CCN1/C(=C/c2ccc3cc(C)ccc3[n+]2CC)Sc2ccc3sccc3c21,96.7% (inactive),74.3%,92.3%,316% (active),155%,287%,244% (active),118% (inactive),132% (inactive),110%,133%
Cc1cccc(N2C(=O)CC(Sc3nc(C)c4c(n3)CCCC4)C2=O)c1 (configuration not stated),96.8% (inactive),95.4%,97.2%,94.1% (inactive),94.4%,95.1%,102% (inactive),95% (inactive),99.7% (inactive),99.1%,99.7%
CCOc1ccc(NC2=C(Cl)C(=O)N(Cc3ccccc3)C2=O)cc1,98.2% (inactive),98.3%,100%,102% (inactive),96.5%,102%,99.5% (inactive),95.8% (inactive),96.4% (inactive),98.3%,94.5%
CCOC(=O)CNc1c(-c2ccc(OC)cc2)nc2ccc(Cl)cn12,100% (inactive),98.4%,101%,99.8% (inactive),98.7%,102%,97.8% (inactive),99.2% (inactive),95.2% (inactive),93.2%,93.4%
CC(=O)Nc1ccc(Nc2cc(C)nc3c(-c4ccc(Cl)cc4)c(C)nn23)cc1,94.6% (inactive),94.4%,95.8%,94.1% (inactive),92.8%,95.1%,100% (inactive),95% (inactive),105% (inactive),105%,104%
COc1ccc(-c2ccc(S(=O)(=O)N3CCOCC3)cc2)cc1,95.4% (inactive),93.9%,95.7%,107% (inactive),106%,107%,99% (inactive),100% (inactive),100% (inactive),97.4%,102%
NNC(=O)c1ccc(COc2ccc3ccccc3c2)cc1,98% (inactive),96.1%,95.7%,101% (inactive),101%,102%,99% (inactive),94.9% (inactive),93% (inactive),93.8%,91.9%
O=C1C(=O)c2ccc(-c3ccccc3)cc2-c2ccccc21,102% (inactive),104%,102%,117% (inactive),110%,124%,115% (inactive),90.4% (inactive),107% (inactive),106%,102%
